ChEMBL document CHEMBL1134383, “Synthesis and pharmacology of 3-isoxazolol amino acids as selective antagonists at group I metabotropic glutamic acid receptors” (J Med Chem, 2001)

Tests used:
[1] = biological target: Glutamate receptor ionotropic, AMPA (Rattus norvegicus, UniProt P19490+P19491+P19492+P19493); experiment: Binding affinity for AMPA receptor using [3H]AMPA; type: protein-complex assay
How it was run: (§1)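 Radioligand displacement using [3H]AMPA (AMPA), [3H]KA (kainate) or [3H]CPP (NMDA) on membrane preparations. Mean ± SEM of at least three independent results; one value estimated. Low-solubility compounds tested only at 200 μM.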

Rattus norvegicus = species: Rattus norvegicus; experiment: Excitatory activity in the rat cortical slice model.; type: functional, organism-based
How it was run: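 Rat cortical slice depolarizations evoked by excitatory amino acids; agonists applied 90 s at each concentration, with receptor selectivity checked using NBQX (AMPA) or CPP (NMDA). Poorly soluble compounds tested up to 200 μM.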

[2] = biological target: Glutamate receptor ionotropic, kainate; experiment: Binding affinity for Ionotropic glutamate receptor kainate by [3H]-kainic acid displacement; type: protein-complex assay, Rattus norvegicus; how it was run: as §1
Glutamate NMDA receptor = experiment: Displacement of [3H]CPP from NMDA receptor; type: protein-complex assay, Rattus norvegicus; how it was run: as §1
[3] = biological target: Metabotropic glutamate receptor 1 (Homo sapiens) (UniProt Q13255); experiment: Antagonist activity against mGlu1-alpha receptor in chinese hamster ovary cells using secondary messanger assay determined; type: functional, cell-based; conditions: Cricetulus griseus
Chain of Metabotropic glutamate receptor 1 (Homo sapiens) (Q13255 19-1194 limits assumed): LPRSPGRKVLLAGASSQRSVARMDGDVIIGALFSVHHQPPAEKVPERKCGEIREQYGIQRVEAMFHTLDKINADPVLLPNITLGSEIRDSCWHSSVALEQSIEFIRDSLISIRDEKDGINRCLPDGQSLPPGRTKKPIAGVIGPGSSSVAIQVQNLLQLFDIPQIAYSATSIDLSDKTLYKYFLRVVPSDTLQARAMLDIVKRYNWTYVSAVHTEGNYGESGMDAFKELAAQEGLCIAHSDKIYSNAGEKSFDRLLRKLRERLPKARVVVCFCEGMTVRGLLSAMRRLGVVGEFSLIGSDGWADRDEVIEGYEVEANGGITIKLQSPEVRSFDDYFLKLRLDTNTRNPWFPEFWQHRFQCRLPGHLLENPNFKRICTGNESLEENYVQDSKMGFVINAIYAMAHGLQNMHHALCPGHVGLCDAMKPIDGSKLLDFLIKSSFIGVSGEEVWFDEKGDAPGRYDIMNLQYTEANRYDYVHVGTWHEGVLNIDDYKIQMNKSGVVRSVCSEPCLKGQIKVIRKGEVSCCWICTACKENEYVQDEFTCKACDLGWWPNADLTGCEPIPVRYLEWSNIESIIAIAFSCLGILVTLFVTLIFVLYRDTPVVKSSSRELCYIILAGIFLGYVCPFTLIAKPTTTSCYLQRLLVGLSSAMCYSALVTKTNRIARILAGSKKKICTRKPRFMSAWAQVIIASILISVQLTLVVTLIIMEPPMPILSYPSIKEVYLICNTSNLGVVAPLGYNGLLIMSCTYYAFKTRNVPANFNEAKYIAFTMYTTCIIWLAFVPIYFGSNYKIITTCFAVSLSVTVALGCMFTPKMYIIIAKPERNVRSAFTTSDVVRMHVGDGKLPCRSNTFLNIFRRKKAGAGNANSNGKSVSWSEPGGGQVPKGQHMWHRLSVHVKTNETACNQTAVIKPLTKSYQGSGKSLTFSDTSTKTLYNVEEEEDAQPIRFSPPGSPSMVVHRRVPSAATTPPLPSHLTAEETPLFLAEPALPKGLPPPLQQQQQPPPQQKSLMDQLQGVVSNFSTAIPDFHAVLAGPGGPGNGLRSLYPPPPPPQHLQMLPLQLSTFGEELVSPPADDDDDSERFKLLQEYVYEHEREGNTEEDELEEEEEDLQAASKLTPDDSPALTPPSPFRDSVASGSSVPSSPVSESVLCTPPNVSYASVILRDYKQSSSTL
How it was run: (§2)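 Cloned mGluRs measured with second-messenger assays; group I (mGlu1α, mGlu5α), mGlu2 and mGlu4α tested. Compounds tested for agonist and antagonist activity at 1 mM unless otherwise stated. Mean ± SEM of at least two independent results; some values estimated from partial concentration–response curves.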

[4] = biological target: Metabotropic glutamate receptor 5 (Homo sapiens) (UniProt P41594); experiment: Antagonist activity against mGlu 5a receptor in chinese hamster ovary cells using secondary messanger assay determined; type: functional, cell-based; conditions: Cricetulus griseus; how it was run: as §2
Chain of Metabotropic glutamate receptor 5 (Homo sapiens) (P41594 21-1212 limits assumed): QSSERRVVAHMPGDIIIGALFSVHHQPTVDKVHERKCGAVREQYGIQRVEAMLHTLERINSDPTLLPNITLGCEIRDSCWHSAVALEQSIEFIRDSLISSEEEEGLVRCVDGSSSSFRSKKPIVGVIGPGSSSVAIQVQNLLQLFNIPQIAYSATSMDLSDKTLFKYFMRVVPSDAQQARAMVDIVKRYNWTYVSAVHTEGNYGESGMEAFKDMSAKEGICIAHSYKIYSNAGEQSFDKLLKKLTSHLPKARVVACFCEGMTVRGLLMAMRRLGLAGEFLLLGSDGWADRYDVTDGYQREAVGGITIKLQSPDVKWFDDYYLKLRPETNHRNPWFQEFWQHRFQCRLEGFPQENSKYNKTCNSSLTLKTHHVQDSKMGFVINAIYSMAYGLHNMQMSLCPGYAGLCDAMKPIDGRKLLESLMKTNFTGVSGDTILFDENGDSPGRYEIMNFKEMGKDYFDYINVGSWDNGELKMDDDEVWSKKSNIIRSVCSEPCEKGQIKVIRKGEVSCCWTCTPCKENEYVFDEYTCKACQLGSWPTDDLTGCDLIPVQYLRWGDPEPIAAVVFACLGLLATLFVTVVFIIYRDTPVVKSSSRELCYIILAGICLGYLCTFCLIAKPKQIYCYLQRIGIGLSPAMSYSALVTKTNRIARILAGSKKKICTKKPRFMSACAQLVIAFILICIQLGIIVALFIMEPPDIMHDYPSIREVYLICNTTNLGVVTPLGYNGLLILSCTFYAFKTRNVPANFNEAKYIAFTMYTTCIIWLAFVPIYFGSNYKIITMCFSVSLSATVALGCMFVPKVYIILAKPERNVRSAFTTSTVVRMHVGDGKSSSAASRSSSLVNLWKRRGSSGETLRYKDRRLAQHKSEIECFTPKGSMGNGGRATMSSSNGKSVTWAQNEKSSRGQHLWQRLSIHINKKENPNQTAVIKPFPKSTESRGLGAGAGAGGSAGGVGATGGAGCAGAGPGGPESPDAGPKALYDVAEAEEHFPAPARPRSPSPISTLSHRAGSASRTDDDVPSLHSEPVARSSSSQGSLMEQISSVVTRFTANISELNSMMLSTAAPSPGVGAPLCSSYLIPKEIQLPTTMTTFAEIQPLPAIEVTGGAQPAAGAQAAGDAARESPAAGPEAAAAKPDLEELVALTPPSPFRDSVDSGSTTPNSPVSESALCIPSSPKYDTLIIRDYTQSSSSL

[5] = biological target: Metabotropic glutamate receptor 4 (Homo sapiens) (UniProt Q14833); experiment: Antagonist activity against mGlu 4a receptor in chinese hamster ovary cells using secondary messanger assay determined; type: functional, cell-based; conditions: Cricetulus griseus; how it was run: as §2
Chain of Metabotropic glutamate receptor 4 (Homo sapiens) (Q14833 whole entry): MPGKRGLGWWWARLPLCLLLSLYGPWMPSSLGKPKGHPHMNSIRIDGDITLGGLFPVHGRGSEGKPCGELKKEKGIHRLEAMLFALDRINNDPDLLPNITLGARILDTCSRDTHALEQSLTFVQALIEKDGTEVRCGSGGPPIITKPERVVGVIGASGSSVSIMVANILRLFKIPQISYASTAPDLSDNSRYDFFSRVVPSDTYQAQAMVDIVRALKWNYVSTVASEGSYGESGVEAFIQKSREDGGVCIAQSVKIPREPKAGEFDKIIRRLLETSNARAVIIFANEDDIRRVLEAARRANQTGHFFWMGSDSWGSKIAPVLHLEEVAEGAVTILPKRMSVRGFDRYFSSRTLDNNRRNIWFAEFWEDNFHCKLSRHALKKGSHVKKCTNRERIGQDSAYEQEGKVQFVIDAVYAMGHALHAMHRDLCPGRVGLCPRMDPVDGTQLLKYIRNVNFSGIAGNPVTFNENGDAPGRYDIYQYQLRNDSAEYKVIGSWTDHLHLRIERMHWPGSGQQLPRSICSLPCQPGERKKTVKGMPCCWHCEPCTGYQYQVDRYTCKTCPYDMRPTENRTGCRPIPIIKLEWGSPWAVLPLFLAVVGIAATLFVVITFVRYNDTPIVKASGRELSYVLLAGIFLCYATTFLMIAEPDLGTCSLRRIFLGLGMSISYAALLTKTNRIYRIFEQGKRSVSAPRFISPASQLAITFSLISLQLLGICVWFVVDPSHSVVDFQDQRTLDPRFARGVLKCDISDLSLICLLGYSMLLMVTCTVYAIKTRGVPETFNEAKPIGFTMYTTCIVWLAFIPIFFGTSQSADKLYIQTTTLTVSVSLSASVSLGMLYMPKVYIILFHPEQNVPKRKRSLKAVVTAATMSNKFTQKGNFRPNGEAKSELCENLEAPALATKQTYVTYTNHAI

[6] = biological target: Metabotropic glutamate receptor 2 (Homo sapiens) (UniProt Q14416); experiment: Antagonist activity against mGlu 2 receptor in chinese hamster ovary cells using secondary messanger assay determined; type: functional, cell-based; conditions: Cricetulus griseus; how it was run: as §2
Chain of Metabotropic glutamate receptor 2 (Homo sapiens) (Q14416 19-872 limits assumed): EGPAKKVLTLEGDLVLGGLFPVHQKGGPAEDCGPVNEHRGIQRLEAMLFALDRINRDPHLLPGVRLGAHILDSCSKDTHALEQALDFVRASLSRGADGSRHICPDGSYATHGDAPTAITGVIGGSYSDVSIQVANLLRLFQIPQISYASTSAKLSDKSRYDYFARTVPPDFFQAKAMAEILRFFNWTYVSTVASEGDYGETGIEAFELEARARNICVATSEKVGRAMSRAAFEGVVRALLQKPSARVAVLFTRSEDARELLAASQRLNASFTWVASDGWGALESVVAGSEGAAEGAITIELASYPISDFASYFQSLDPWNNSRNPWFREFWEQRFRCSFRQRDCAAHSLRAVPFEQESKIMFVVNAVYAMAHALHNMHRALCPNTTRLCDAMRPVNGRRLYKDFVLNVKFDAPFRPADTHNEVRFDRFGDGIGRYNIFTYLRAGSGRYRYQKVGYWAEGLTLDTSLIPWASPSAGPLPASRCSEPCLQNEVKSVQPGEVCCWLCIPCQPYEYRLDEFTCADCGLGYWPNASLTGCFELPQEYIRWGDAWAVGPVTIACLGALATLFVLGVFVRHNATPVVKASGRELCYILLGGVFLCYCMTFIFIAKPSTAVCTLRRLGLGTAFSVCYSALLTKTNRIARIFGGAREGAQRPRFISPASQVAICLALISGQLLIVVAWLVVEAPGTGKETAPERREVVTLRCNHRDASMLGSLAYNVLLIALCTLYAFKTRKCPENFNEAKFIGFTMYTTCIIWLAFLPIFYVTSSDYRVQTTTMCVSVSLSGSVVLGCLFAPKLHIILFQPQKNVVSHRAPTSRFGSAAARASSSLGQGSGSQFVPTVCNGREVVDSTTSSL

Row | SMILES | IC50 [1] [µM] | EC50 (Rattus norvegicus) [µM] | IC50 [2] [µM] | IC50 (Glutamate NMDA receptor) [µM] | Kb [3] [µM] | Kb [4] [µM] | Kb [5] [µM] | Kb [6] [µM]
1 | Cc1c(O)noc1CC(N)C(=O)O (stereo not drawn) | 0.32 | 18 |  |  |  |  |  | 
2 | CCCCCCc1c(O)noc1CC(N)C(=O)O (stereo not drawn) | > 100 | > 1000 | > 100 | > 100 |  |  |  | 
3 | CCCCCCc1c(O)noc1C[C@@H](N)C(=O)O | > 100 | > 1000 | > 100 | > 100 |  |  |  | 
4 | N[C@H](Cc1onc(O)c1-c1ccccc1)C(=O)O | > 100 | > 1000 | > 100 | 31 |  |  |  | 
5 | CCCCCCc1c(O)noc1C[C@H](N)C(=O)O | > 100 | > 1000 | > 100 | > 100 | 30 | 61 |  | 
6 | CCCCc1c(C[C@H](N)C(=O)O)o[nH]c1=O | 0.48 |  | > 100 | > 100 |  |  |  | 
7 | CCCCc1c(O)noc1C[C@H](N)C(=O)O |  |  |  |  |  | 97 |  | 
8 | CCCCCCCc1c(O)noc1CC(N)C(=O)O (stereo not drawn) | > 100 | > 500 | > 100 | > 100 |  |  |  | 
9 | N[C@@H](Cc1onc(O)c1-c1ccccc1)C(=O)O | 23 | 395 | > 100 | > 100 |  |  |  | 
10 | CCCCCCCCc1c(O)noc1CC(N)C(=O)O (stereo not drawn) |  | > 500 |  |  | > 100 |  | > 100 | > 100
11 | N[C@@H](Cc1cc(=O)[nH]o1)C(=O)O | 0.8 | 330 | > 100 | > 100 |  |  |  | 
12 | NC(Cc1onc(O)c1-c1ccccc1)C(=O)O (stereo not drawn) | 39 | 590 | > 100 | > 100 |  |  |  | 
13 | CCCCCc1c(O)noc1CC(N)C(=O)O (stereo not drawn) | 11 | 630 | > 100 | > 100 |  |  |  | 
